Source: PubChem BioAssay
TPT1 inhibitor: inhibitors of Candida albicans tRNA 2'-phosphotransferase TPT1; inhibition, % at 5 µM; recombinant caTPT1, FP RNA substrate dephosphorylation; AID 1962; 300,000 tested, 0.81% active;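 active = inhibition above the mean of all tested compounds plus 3 SD, set per screening campaign, cut at about 24% in these data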;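 note: plate controls were DMSO alone for no effect and ferristatin control at 100 nM for full effect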
CSN inh: CSN deneddylation inhibition; Q92905; Purified CSN, SCF-Nedd8-OG deneddylation, fluorescence polarization; inhibition, % at 12.5 µM; 360,000 tested, 0.38% active; AID 651999;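 active = pattern-corrected inhibition above about 35%, with an unprinted fluorescence ratio check between 0.5 and 1.5, limit read from the data, passing the limit was not always enough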;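 note: 0% = enzyme with substrate and 100% = substrate without enzyme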
Target sequence (Q92905 whole entry, looked up, one chain of several): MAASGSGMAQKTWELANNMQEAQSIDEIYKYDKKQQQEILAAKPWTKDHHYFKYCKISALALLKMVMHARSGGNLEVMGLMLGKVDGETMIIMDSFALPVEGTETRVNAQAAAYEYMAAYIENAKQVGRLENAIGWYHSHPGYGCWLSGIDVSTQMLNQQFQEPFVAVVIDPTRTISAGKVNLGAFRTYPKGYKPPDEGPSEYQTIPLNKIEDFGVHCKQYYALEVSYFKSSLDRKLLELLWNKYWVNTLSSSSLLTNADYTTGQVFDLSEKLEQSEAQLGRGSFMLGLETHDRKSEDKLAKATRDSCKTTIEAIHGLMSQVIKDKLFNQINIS
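Assay system: purified human Csn5 enzyme expressed in HEK293T cells; Input: 0.24 nM Csn5 enzyme, final concentration; Reagent: 10 nM SCFSkp2-Nedd8OG; Compound dosing: 12.5 µM single point; Times: reaction 90 min, room temperature; Technique: fluorescence polarization readout.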
HNF4A DNA FP: change in binding of human HNF4 alpha to DNA; P41235; activity change, % at 10 µM; 360,000 tested, 0.3% active; HNF4a-FITC DNA binding, fluorescence polarization, 1 h; in the data active = activity change above about 30%, passing the limit was not always enough
Rpn11 block: inhibitors of human proteasome Rpn11; O00487; human 26S proteasome, Ub4-pepOG fluorescence polarization; 20S core pre-blocked with epoxomicin; calls only at 20 µM; 360,000 tested, 0.59% active; AID 588493;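 active = inhibition at 20 µM, scaled to each plate's controls, above about 33%, limit read from the data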
Target sequence (O00487 whole entry, looked up): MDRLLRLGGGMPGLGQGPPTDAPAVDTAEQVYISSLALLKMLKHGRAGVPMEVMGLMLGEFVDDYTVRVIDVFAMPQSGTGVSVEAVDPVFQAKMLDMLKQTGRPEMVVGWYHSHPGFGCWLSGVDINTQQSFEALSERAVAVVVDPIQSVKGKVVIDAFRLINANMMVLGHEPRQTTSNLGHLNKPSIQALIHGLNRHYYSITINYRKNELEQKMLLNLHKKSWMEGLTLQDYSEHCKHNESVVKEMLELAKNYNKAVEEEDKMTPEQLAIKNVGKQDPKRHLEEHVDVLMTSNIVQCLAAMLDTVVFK
Rpn11 confirm: Rpn11 inhibition confirmation, single concentration; inhibition, % at 20 µM; 1,900 tested, 29% active; AID 602318; purified human 26S proteasome, Ub4-pepOG fluorescence polarization; proteasome pretreated with epoxomicin; shares compounds with Rpn11 block
MMP-2 counter: counter-screen for RPN11 inhibitors: inhibition of human MMP-2; AID 602330; inhibition, % at 20 µM; recombinant MMP-2, FRET peptide cleavage fluorescence; 1,900 tested, 4% active; shares compounds with Rpn11 block;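 note: human MMP-2 activated beforehand with APMA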
Thrombin inh: counter-screen for RPN11 inhibitors: inhibition of bovine thrombin | shares compounds with Rpn11 block | bovine thrombin cleavage of Ub4-pepOG, fluorescence polarization | inhibition, % at 20 µM | 1,900 tested, 13% active;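 active = mean inhibition at least 40% at 20 µM, or signal 3 deviations below plate average, so some actives read negative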;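 note: plate controls were thrombin with DMSO for no effect and buffer wells lacking thrombin for full effect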
Starred values were filed as active, the others as inactive; i = inactive; nt = no result shown; + = active, no number. Only some compounds are listed: those with a hit (about 1.5% of all), similar ones and a draw of the others. Cut-off read from the data, not from the text of the source, unless noted: active = inhibition above about 40%; inactive = the rest.

SMILES	TPT1 inhibitor	CSN inh	HNF4A DNA FP	Rpn11 block	Rpn11 confirm	MMP-2 counter	Thrombin inh
Cc1c(O)ccc(/C(Cc2ccc3ccccc3n2)=N\O)c1O	-4	-1	5	i	nt	nt	nt
CCCNC(=O)C1(C)CCN(C(=O)COc2ccc(Cl)cc2Cl)C1 (centres undefined)	nt	-3	1	i	nt	nt	nt
C=CCn1c(/N=C/c2ccc(OC)cc2)nc2ccccc21	-2	-7	2	i	nt	nt	nt
O=C1C2C3C=CC(C3)C2C(=O)N1c1cccc(-c2nc3ccccc3o2)c1 (centres undefined)	1	8	2	+	13	-40	-5
Cc1cccc(CCN2CCN=C2N(C)C)c1	-1	-5	-2	i	nt	nt	nt
COc1ccc(C(=O)Nc2ccc(C(=O)Nc3cccnc3)cc2)cc1	-1	2	4	+	39	-273	-2
Cc1cc(C)cc(OCC(=O)OCC(=O)NC2CCCCCC2)c1	nt	10	-2	i	nt	nt	nt
O=C1SC(SCc2ccccc2)=N/C1=C\c1ccco1	2	16	-4	i	nt	nt	nt
Cc1c(Br)cnn1C(C)C(=O)N1CCN(c2ccccc2F)CC1 (centres undefined)	nt	-3	2	i	nt	nt	nt
Cc1nc(N2CCOCC2)nc(N2CCCCC2)c1[N+](=O)[O-]	0	-10	0	i	nt	nt	nt
Cc1cc(=O)n2nc(N3CCC(C(=O)Nc4cccc(Cl)c4C)CC3)sc2n1	0	1	-6	i	nt	nt	nt
O=C(NCc1ccncc1)C(=O)NCC1OCCN1S(=O)(=O)c1ccc(F)cc1 (centres undefined)	-2	1	5	i	nt	nt	nt
Cc1ccc(-c2csc(Nc3ccc(S(N)(=O)=O)cc3)n2)o1	14	7	18	+	0	-1	-6
CN(CC(=O)Nc1nccs1)S(=O)(=O)c1ccc(F)cc1	-1	0	-2	+	0	-38	-5
COc1ccc(NC(=O)CN(C)C(=O)CSCc2c(C)noc2C)cc1	2	-4	0	i	nt	nt	nt
CCC(c1nnnn1-c1ccc2c(c1)OCCO2)N1CCN(Cc2c(F)cccc2Cl)CC1 (centres undefined)	nt	-1	3	nt	nt	nt	nt
N#Cc1c(SCC(=O)Nc2nc3ccc(Br)cc3s2)sc2c(O)cc(=O)[nH]c12	8	29	-27	+	53*	29	-5
O=C(Nc1ccc2oc(-c3ccc(Cl)c(Cl)c3)nc2c1)c1ncn[nH]1	-4	7	-13	+	-11	-41	-4
CCOc1ccccc1NC(=O)COC(=O)C1CC(=O)N(c2c(C)cccc2C)C1 (centres undefined)	0	4	-2	i	nt	nt	nt
COc1ccc(Nc2nc(-c3cccs3)cs2)c(OC)c1	1	-3	10	+	-15	-11	-7
COc1cc(/C=C2\SC(=Nc3ccc(O)cc3)NC2=O)cc(OC)c1O	17	11	8	+	5	0	8
CCOC(=O)c1nnc2cc(-c3ccccc3)nn2c1C	-2	0	20	+	0	-51	-1
Cc1cc(C)cc(NC(=O)C(OC(=O)c2ccc(NC(=O)CC#N)cc2)c2ccccc2)c1 (centres undefined)	11	6	12	+	25	-20	17
CCN(CC)c1ccc(/C=N/Nc2nn[nH]n2)cc1	1	3	10	i	nt	nt	nt
COc1cc(OC)cc(-c2nnc(Nc3nc4c(F)cccc4s3)o2)c1	-6	12	12	+	76*	32	-8
SMILES	TPT1 inhibitor	CSN inh	HNF4A DNA FP	Rpn11 block	Rpn11 confirm	MMP-2 counter	Thrombin inh
Fc1cccc2sc(Nc3nnc(-c4ccccc4)o3)nc12	-4	-1	-5	i	nt	nt	nt
CCCCCCCCCCCCCCCC[n+]1ccc(C(N)=O)cc1	1	3	15	+	15	-10	-18
Cc1ccc(S(=O)(=O)/N=C2/NC(=O)/C(=C/c3ccc(Br)o3)S2)cc1	16	34	12	+	28	-8	18
Cc1ccc(Cl)cc1NC(=O)c1cnn2c1NC(c1ccco1)CC2C(F)(F)F (centres undefined)	10	17	11	+	-15	-6	-43
O=C(COC(=O)C1CCN(S(=O)(=O)c2c(Cl)cccc2Cl)CC1)NCc1ccco1	-1	-5	1	i	nt	nt	nt
Cc1ccc(-c2csc3nc[nH]c(=O)c23)cc1	-5	-3	6	i	nt	nt	nt
CCOC(=O)C1=C(O)/C(=C/c2ccc(-c3ccccc3C(=O)O)o2)SC1=Nc1ccc(OC)cc1	nt	35	19	+	60*	12	41*
CCOc1cc(/C=C2\NC(=S)N(c3c(C)n(C)n(-c4ccccc4)c3=O)C2=O)ccc1O	23	25	25	+	67*	30	45*
Cc1cc(C(C#N)c2ccc(Cl)cc2)c(Cl)cc1NC(=O)c1cc(I)cc(I)c1O (centres undefined)	-2	12	-9	+	-2	-5	-6
C=CCn1c(CCC(=O)O)ccc1-c1ccc(OC)cc1	8	3	2	+	9	2	-3
COc1ccc(CN2C(=NC(=O)C3CCCCC3)SC3CS(=O)(=O)CC32)cc1 (centres undefined)	-4	11	2	i	nt	nt	nt
Cc1ccccc1C(=O)N1CCC(C(N)=O)CC1	-2	-3	-2	+	2	-31	5
COc1ccc(C(=O)N/C(=C/c2ccco2)C(=O)N2CCCCCC2)cc1	10	3	15	+	-4	-32	-18
Cc1ccc(NC(=O)COC(=O)c2ccc(S(=O)(=O)NCc3ccco3)cc2)cc1	nt	-2	0	i	nt	nt	nt
COc1cc2c(C#CCO)c(-c3ccc(C#N)cc3)oc(=O)c2cc1OC	nt	19	2	+	19	-30	4
O=C(CN1C(=O)S/C(=C\c2ccc(-c3cc(C(=O)O)ccc3Cl)o2)C1=O)Nc1ccc2c(c1)OCO2	nt	18	-53	+	34	4	21
O=C(Nc1ccc(F)cc1)Nc1nnc(-c2ccncc2)s1	-3	17	-1	+	41*	-2	3
Cc1nnc(-c2ccco2)c2cn(-c3cccc(Br)c3)nc12	11	51	-25	+	22	22	-4
Cc1cc2c(cc1C)-n1nnnc1C(N1CCN(c3ccccc3F)CC1)C(=O)N2 (centres undefined)	nt	4	0	nt	nt	nt	nt
CCCCc1cc(=O)oc2cc(C)cc(OCC(=O)Nc3cccnc3)c12	0	20	-9	+	18	-10	-9
Cc1c(C(=O)OCc2nc3ccsc3c(=O)[nH]2)oc2ccccc12	nt	-4	2	i	nt	nt	nt
